NPY Y2 blocker – blocks the human neuropeptide Y Y2 receptor | inhibition, % at 2.7 µM | NPY-Y2 expressing cells, antagonist mode | hit rate 0.99% among 140,000; in the data active = inhibition above about 17%;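 also: 0% = vehicle with agonist challenge and 100% = reference antagonist with challenge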
NPY-Y1 antag – NPY-Y1 (human) receptor antagonism; AID 1040; hit rate 1% among 200,000; P25929; HEK293-CNG Y1 cells, membrane potential fluorescence; NPY at EC95, then isoproterenol; inhibition, % at 3.6 µM;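 active = inhibition above the campaign mean inhibition of all tested compounds plus 3 SD, cut at about 20% in these data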;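 also: 0% = DMSO wells given NPY plus isoproterenol and 100% = isoproterenol alone without NPY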
Target sequence (P25929 whole entry, looked up): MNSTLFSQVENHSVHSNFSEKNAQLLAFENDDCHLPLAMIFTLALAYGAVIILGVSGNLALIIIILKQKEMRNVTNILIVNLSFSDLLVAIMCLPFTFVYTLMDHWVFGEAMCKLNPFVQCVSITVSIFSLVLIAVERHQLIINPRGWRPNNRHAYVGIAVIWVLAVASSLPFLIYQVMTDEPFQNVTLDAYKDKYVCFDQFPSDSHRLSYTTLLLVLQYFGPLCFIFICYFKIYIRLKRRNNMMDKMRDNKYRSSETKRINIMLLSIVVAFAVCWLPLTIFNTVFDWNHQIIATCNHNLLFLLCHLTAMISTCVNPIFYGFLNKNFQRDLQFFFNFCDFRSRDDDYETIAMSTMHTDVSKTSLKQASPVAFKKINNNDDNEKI
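Assay system: HEK293 cells with Y1 receptor plus CNG channel | Probe or stimulus: NPY (25 nM), isoproterenol (1 µM), Ro 20-1724 (25 µM) | Timing: Compound incubation 1 h at room temperature, readout 45 min post-stimulation | Measured by: Membrane-potential fluorescent dye readout | Benchmarks: High control isoproterenol alone, low control NPY with isoproterenol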
NPY1 pot ag – potentiates or activates human NPY-Y1 receptor. P25929. hit rate 0.37% among 220,000. NPY-Y1 expressing cells, potentiator/agonist activation. activation, % at 3.6 µM; in the data active = activation above about 33%, passing the limit was not always enough;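 also: cells stimulated with NPY at EC10 then isoproterenol at EC100; 0% = low agonist plus stimulus and 100% = saturating agonist plus stimulus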
NPY-Y2 PAM-ag – potentiates or activates human NPY-Y2 receptor; P49146; cells expressing NPY-Y2, potentiator/agonist read-out; activation, % at 3.6 µM; hit rate 0.45% among 220,000; AID 1359; in the data active = activation above about 27%;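 also: cells stimulated with NPY near EC25 plus isoproterenol at EC100; 0% = vehicle plus submaximal agonist and 100% = vehicle plus saturating agonist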
NPY1 antag ctr – counter-screen for NPY-Y2 antagonists: human NPY-Y1 antagonism; shares compounds with NPY Y2 blocker; cell-based NPY-Y1 antagonism counterscreen; inhibition, % at 3.6 µM; hit rate 19% among 710; AID 1256; in the data active = inhibition above about 20%;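 also: cells challenged with NPY then isoproterenol with cAMP sensed through a CNG channel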
NPY-Y2 ant conf – confirmation of human neuropeptide Y receptor Y2 antagonists | shares compounds with NPY Y2 blocker | HEK293 NPY-Y2 CNG channel, membrane potential fluorescence | inhibition, % at 2.8 µM | hit rate 32% among 710 | AID 1257;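 active = mean inhibition of triplicate wells above the hit cutoff set in the primary screen, cut at about 17% in these data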;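 also: 0% = DMSO with NPY challenge and 100% = BIIE0246 high control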
Active calls of the source: *. Only some compounds are listed: those with a hit (about 1.8% of all), similar ones and a draw of the others.

Results for Cc1ccc(Cc2nnc3n(-c4ccccc4)nc(C(=O)c4ccccc4)n3c2=O)cc1 ?
NPY Y2 blocker: 17*; NPY-Y1 antag: 5; NPY1 pot ag: -59; NPY-Y2 PAM-ag: -7; NPY1 antag ctr: 40*; NPY-Y2 ant conf: 67*

How did CC(C)(C)n1nnnc1C(c1cccs1)N(Cc1ccc(Cl)cc1)CC1CCCO1 (stereo unspecified) do in these assays?
NPY Y2 blocker: 28*; NPY-Y1 antag: 11; NPY1 pot ag: -21; NPY-Y2 PAM-ag: 2; NPY1 antag ctr: 19; NPY-Y2 ant conf: 11

How did Cc1c(C(=O)OCC(=O)c2c(N)n(CC(C)C)c(=O)n(C)c2=O)oc2ccccc12 do in these assays?
NPY Y2 blocker: 13; NPY-Y1 antag: 3; NPY1 pot ag: 11; NPY-Y2 PAM-ag: -6

Results for CCCCN(Cc1cc2cc(OC)ccc2[nH]c1=O)C(=O)COc1ccccc1 ?
NPY Y2 blocker: 2; NPY-Y1 antag: 0; NPY1 pot ag: -4; NPY-Y2 PAM-ag: 11

Results for O=C(OCC1CC(c2ccccc2)=NO1)c1ccc(Br)cc1 (stereo unspecified) ?
NPY Y2 blocker: 18*; NPY-Y1 antag: 2; NPY1 pot ag: -2; NPY-Y2 PAM-ag: 6; NPY1 antag ctr: 13; NPY-Y2 ant conf: 14

How did CCOC(=O)Cn1nc(-c2ccccc2)c2cnc3ccc(C)cc3c21 do in these assays?
NPY Y2 blocker: 24*; NPY-Y1 antag: 3; NPY1 pot ag: -35; NPY-Y2 PAM-ag: 7; NPY1 antag ctr: 24*; NPY-Y2 ant conf: 19*

What do the screens show for `O=C(CSc1nc2ccccc2o1)c1ccc2c(c1)OCCO2`?
NPY Y2 blocker: 22*; NPY-Y1 antag: 9; NPY1 pot ag: -28; NPY-Y2 PAM-ag: -3; NPY1 antag ctr: 9; NPY-Y2 ant conf: 18*

What do the screens show for `COc1ccc(OC)c(-c2cc(C(=O)N3CCN(c4ccccc4)CC3)no2)c1`?
NPY Y2 blocker: 10; NPY-Y1 antag: 4; NPY1 pot ag: -11; NPY-Y2 PAM-ag: -19

How did Clc1ccc(OCc2cc(-c3ccccc3)no2)cc1Cl do in these assays?
NPY Y2 blocker: 23*; NPY-Y1 antag: 8; NPY1 pot ag: -30; NPY-Y2 PAM-ag: -33; NPY1 antag ctr: 39*; NPY-Y2 ant conf: 39*

What do the screens show for `O=C(NCc1ccco1)C(c1ccncc1)N(C(=O)Cc1cccs1)c1ccccc1` (stereo unspecified)?
NPY-Y1 antag: 5; NPY1 pot ag: 1; NPY-Y2 PAM-ag: -14

What do the screens show for `N#CC1=C(N)Oc2n[nH]c(-c3ccncc3)c2C1c1ccsc1` (stereo unspecified)?
NPY Y2 blocker: 4; NPY-Y1 antag: -2; NPY1 pot ag: -13; NPY-Y2 PAM-ag: -8

How did O=C1C=C(N2CCCCCC2)C2(CCCCC2)O1 do in these assays?
NPY-Y1 antag: 3; NPY1 pot ag: -7; NPY-Y2 PAM-ag: -17

How did Cc1cc(C(=O)COC(=O)c2ccccc2O)c(C)n1Cc1cccs1 do in these assays?
NPY Y2 blocker: 13; NPY-Y1 antag: 12; NPY1 pot ag: -6; NPY-Y2 PAM-ag: -7

What do the screens show for `COC(=O)C(C)N(C(=O)c1ccc(C(=O)c2ccccc2)cc1)c1c(C)cccc1C` (stereo unspecified)?
NPY Y2 blocker: 19*; NPY-Y1 antag: 7; NPY1 pot ag: -13; NPY-Y2 PAM-ag: -8; NPY1 antag ctr: 6; NPY-Y2 ant conf: 3

How did COc1ccccc1CNC(=O)CSc1nc2ccccc2c(=O)n1CCCN1CCOCC1 do in these assays?
NPY-Y1 antag: 5; NPY1 pot ag: 20; NPY-Y2 PAM-ag: 13

What do the screens show for `Cc1ccc(N=C(NOC(=O)c2ccccc2)c2nonc2N)c(C)c1`?
NPY Y2 blocker: 25*; NPY-Y1 antag: 9; NPY1 pot ag: -2; NPY-Y2 PAM-ag: -23; NPY1 antag ctr: 7; NPY-Y2 ant conf: 4

What do the screens show for `O=c1cc(N2CCN(c3ccc(F)cc3)CC2)[nH]c(=O)n1Cc1ccc(F)cc1`?
NPY Y2 blocker: 2; NPY-Y1 antag: -1; NPY1 pot ag: 8; NPY-Y2 PAM-ag: 3

How did NC(=O)C(c1ccccc1)C1CCCC1 (stereo unspecified) do in these assays?
NPY Y2 blocker: 4; NPY-Y1 antag: -3; NPY1 pot ag: -17; NPY-Y2 PAM-ag: -14

What do the screens show for `CCCCCCCCCS(=O)(=O)N/N=C/c1cccc([N+](=O)[O-])c1`?
NPY Y2 blocker: 24*; NPY-Y1 antag: 8; NPY1 pot ag: -24; NPY-Y2 PAM-ag: -13; NPY1 antag ctr: 17; NPY-Y2 ant conf: 21*

Results for CCOc1ncccc1C(=O)OCCN1C(=O)c2ccccc2C1=O ?
NPY Y2 blocker: -1; NPY-Y1 antag: 1; NPY1 pot ag: -8; NPY-Y2 PAM-ag: -1

Results for O=C(NC(=S)Nc1ccccc1N1CCCCC1)c1ccco1 ?
NPY Y2 blocker: 18*; NPY-Y1 antag: 8; NPY1 pot ag: -67; NPY-Y2 PAM-ag: -3; NPY1 antag ctr: 12; NPY-Y2 ant conf: 8

What do the screens show for `CCOc1cccc(Nc2cc3n(c(=O)n2)CCc2cc(OC)c(OC)cc2-3)c1`?
NPY Y2 blocker: 18*; NPY-Y1 antag: 14; NPY1 pot ag: -37; NPY-Y2 PAM-ag: -23; NPY1 antag ctr: 38*; NPY-Y2 ant conf: 65*

Results for Clc1ccc(OCCn2c(-c3ccco3)nc3ccccc32)cc1 ?
NPY Y2 blocker: 31*; NPY-Y1 antag: 19; NPY1 pot ag: -44; NPY-Y2 PAM-ag: -25; NPY1 antag ctr: 32*; NPY-Y2 ant conf: 12

What do the screens show for `CCN1/C(=C2\OC(=S)N(C)C2=O)C=Cc2ccccc21`?
NPY-Y1 antag: -4; NPY1 pot ag: 5; NPY-Y2 PAM-ag: -6

How did C=CCNC(=O)c1onc(CSc2ccccc2F)c1C(=O)O do in these assays?
NPY Y2 blocker: 18*; NPY-Y1 antag: 15; NPY1 pot ag: -7; NPY-Y2 PAM-ag: -37; NPY1 antag ctr: 19; NPY-Y2 ant conf: 12

What do the screens show for `O=C(Nc1ccc(S(=O)(=O)NC2CCCC2)cc1)c1cnccn1`?
NPY Y2 blocker: 23*; NPY-Y1 antag: 2; NPY1 pot ag: -4; NPY-Y2 PAM-ag: -10; NPY1 antag ctr: 1; NPY-Y2 ant conf: 9

How did CCn1nc(C(=O)OCC(=O)c2cc(C)n(Cc3cccs3)c2C)c2ccccc2c1=O do in these assays?
NPY Y2 blocker: 24*; NPY-Y1 antag: 17; NPY1 pot ag: -15; NPY-Y2 PAM-ag: -24; NPY1 antag ctr: 20; NPY-Y2 ant conf: 25*

Results for O=[N+]([O-])c1cc(/C=N\O)ccc1Oc1ccc(F)cc1 ?
NPY-Y1 antag: 1; NPY1 pot ag: 1; NPY-Y2 PAM-ag: -2

What do the screens show for `CN1CCN(C2=C(NS(=O)(=O)c3cccs3)C(=O)c3ccccc3C2=O)CC1`?
NPY1 pot ag: -2; NPY-Y2 PAM-ag: -27

What do the screens show for `O=C(Nc1cc(S(=O)(=O)N2CCCCC2)ccc1O)c1ccccc1NS(=O)(=O)c1ccc(F)cc1`?
NPY Y2 blocker: -1; NPY-Y1 antag: 3; NPY1 pot ag: 18; NPY-Y2 PAM-ag: 20

Results for O=C(c1cc(-c2cccs2)on1)N1CCN(c2ccc(F)cc2)CC1 ?
NPY Y2 blocker: 9; NPY-Y1 antag: 9; NPY1 pot ag: -4; NPY-Y2 PAM-ag: 6
